From ChEMBL document CHEMBL2331322, “Synthesis and antimicrobial activity of some new benzo and naphthonitrile derivatives” (2013)
In brackets after ≈: the same amount, converted by molar mass.

Columns and labels:
Type in all cases: functional
[1] = system: Bacillus subtilis; assay: Antimicrobial activity against Bacillus subtilis at 1 mg/mL after 24 hrs by agar disc diffusion method; details: read-out: DIZ
Procedure, shortened: (§1)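 Sterile 5 mm filter paper disks were impregnated with test solution in DMF (1 mg/mL) and placed on agar plates seeded with the test organism, in triplicate. Bacteria were incubated at 37 °C for 24 h and fungi for […] (so in the source). The read-out was the average inhibition zone diameter around the disks, in mm.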

[2] = system: Botrytis fabae; assay: Antimicrobial activity against Botrytis fabae after 48 hrs by microdilution susceptibility test
Procedure, shortened: (§2)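 MIC was determined by broth microdilution, using Müller–Hinton broth for bacteria and Sabouraud liquid medium for fungi. Stocks were made in DMF and serially diluted twofold. Wells were inoculated at 10⁶ CFU/mL and plates incubated at 36 °C for 24–48 h, with controls included. Only compounds giving agar-diffusion zones >14 mm were tested.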

[3] = system: Fusarium oxysporum; assay: Antimicrobial activity against Fusarium oxysporum after 48 hrs by microdilution susceptibility test; procedure, shortened: as §2
[4] = system: Pseudomonas aeruginosa; assay: Antimicrobial activity against Pseudomonas aeruginosa after 24 hrs by microdilution susceptibility test; procedure, shortened: as §2
[5] = system: Escherichia coli; assay: Antimicrobial activity against Escherichia coli after 24 hrs by microdilution susceptibility test; procedure, shortened: as §2
[6] = system: Bacillus subtilis; assay: Antimicrobial activity against Bacillus subtilis after 24 hrs by microdilution susceptibility test; procedure, shortened: as §2
[7] = system: Bacillus thuringiensis; assay: Antimicrobial activity against Bacillus thuringiensis after 24 hrs by microdilution susceptibility test; procedure, shortened: as §2
[8] = system: Botrytis fabae; assay: Antimicrobial activity against Botrytis fabae at 1 mg/mL […] by agar disc diffusion method; details: read-out: DIZ
[9] = system: Fusarium oxysporum; assay: Antimicrobial activity against Fusarium oxysporum at 1 mg/mL after 48 hrs by agar disc diffusion method; details: read-out: DIZ; procedure, shortened: as §1
[10] = system: Pseudomonas aeruginosa; assay: Antimicrobial activity against Pseudomonas aeruginosa at 1 mg/mL after 24 hrs by agar disc diffusion method; details: read-out: DIZ; procedure, shortened: as §1
[11] = system: Escherichia coli; assay: Antimicrobial activity against Escherichia coli at 1 mg/mL after 24 hrs by agar disc diffusion method; details: read-out: DIZ; procedure, shortened: as §1
[12] = system: Bacillus thuringiensis; assay: Antimicrobial activity against Bacillus thuringiensis at 1 mg/mL after 24 hrs by agar disc diffusion method; details: read-out: DIZ; procedure, shortened: as §1

MIC [2]	MIC [3]	MIC [4]	MIC [5]	MIC [6]	MIC [7]	Structure (SMILES)	zone of inhibition at 1000 µg/mL [1]	MBC [5]	MBC [6]	zone of inhibition at 1000 µg/mL [8]	zone of inhibition at 1000 µg/mL [9]	zone of inhibition at 1000 µg/mL [10]	zone of inhibition at 1000 µg/mL [11]	zone of inhibition at 1000 µg/mL [12]
50 µg/mL (≈ 136 µM)	25 µg/mL (≈ 68.2 µM)	25 µg/mL (≈ 68.2 µM)	50 µg/mL (≈ 136 µM)	25 µg/mL (≈ 68.2 µM)	50 µg/mL (≈ 136 µM)	CCOC(=O)c1c2[nH]c(=N)c3ccccc3c2nn1-c1ccc(Cl)cc1	33 mm	200 µg/mL (≈ 545 µM)	200 µg/mL (≈ 545 µM)	27 mm	16 mm	33 mm	25 mm	38 mm
12.5 µg/mL (≈ 40.4 µM)	12.5 µg/mL (≈ 40.4 µM)	25 µg/mL (≈ 80.8 µM)	25 µg/mL (≈ 80.8 µM)	6.25 µg/mL (≈ 20.2 µM)	12.5 µg/mL (≈ 40.4 µM)	N#Cc1ccccc1C(/N=N/c1ccc([N+](=O)[O-])cc1)C(N)=O (stereo not drawn)	33 mm	200 µg/mL (≈ 647 µM)	50 µg/mL (≈ 162 µM)	38 mm	35 mm	16 mm	15 mm	35 mm
25 µg/mL (≈ 75.2 µM)	50 µg/mL (≈ 150 µM)	50 µg/mL (≈ 150 µM)	50 µg/mL (≈ 150 µM)	25 µg/mL (≈ 75.2 µM)	25 µg/mL (≈ 75.2 µM)	CCOC(=O)c1c2[nH]c(=N)c3ccccc3c2nn1-c1ccccc1	33 mm	200 µg/mL (≈ 602 µM)	200 µg/mL (≈ 602 µM)	20 mm	33 mm	19 mm	20 mm	35 mm
50 µg/mL (≈ 144 µM)	50 µg/mL (≈ 144 µM)	50 µg/mL (≈ 144 µM)	50 µg/mL (≈ 144 µM)	25 µg/mL (≈ 72.2 µM)	50 µg/mL (≈ 144 µM)	CCOC(=O)c1c2[nH]c(=N)c3ccccc3c2nn1-c1ccc(C)cc1	32 mm	200 µg/mL (≈ 577 µM)	200 µg/mL (≈ 577 µM)	16 mm	25 mm	15 mm	15 mm	20 mm
		6.25 µg/mL (≈ 15.8 µM)	6.25 µg/mL (≈ 15.8 µM)	6.25 µg/mL (≈ 15.8 µM)	6.25 µg/mL (≈ 15.8 µM)	CC(=O)OCC1=C(C(=O)O)N2C(=O)[C@@H](NC(=O)Cc3cccs3)[C@H]2SC1 [CEPHALOTHIN]	36 mm					37 mm	38 mm	37 mm
25 µg/mL (≈ 96 µM)	12.5 µg/mL (≈ 48 µM)	25 µg/mL (≈ 96 µM)	25 µg/mL (≈ 96 µM)	12.5 µg/mL (≈ 48 µM)	25 µg/mL (≈ 96 µM)	Cc1ccc(/N=N/C(C#N)c2ccccc2C#N)cc1 (stereo not drawn)	35 mm	200 µg/mL (≈ 768 µM)	100 µg/mL (≈ 384 µM)	35 mm	33 mm	16 mm	30 mm	33 mm
100 µg/mL (≈ 312 µM)	100 µg/mL (≈ 312 µM)	100 µg/mL (≈ 312 µM)	100 µg/mL (≈ 312 µM)	100 µg/mL (≈ 312 µM)	100 µg/mL (≈ 312 µM)	COc1cc(/C=C(\C#N)c2ccccc2C#N)cc(OC)c1OC	20 mm	200 µg/mL (≈ 624 µM)	200 µg/mL (≈ 624 µM)	20 mm	19 mm	18 mm	16 mm	15 mm
50 µg/mL (≈ 139 µM)	50 µg/mL (≈ 139 µM)	100 µg/mL (≈ 278 µM)	100 µg/mL (≈ 278 µM)	50 µg/mL (≈ 139 µM)	50 µg/mL (≈ 139 µM)	COc1cc(-c2c(C#N)c(N)c3ccccc3c2C#N)cc(OC)c1OC	26 mm	200 µg/mL (≈ 557 µM)	200 µg/mL (≈ 557 µM)	28 mm	33 mm	32 mm	35 mm	35 mm
25 µg/mL (≈ 94.6 µM)	12.5 µg/mL (≈ 47.3 µM)	25 µg/mL (≈ 94.6 µM)	25 µg/mL (≈ 94.6 µM)	12.5 µg/mL (≈ 47.3 µM)	12.5 µg/mL (≈ 47.3 µM)	N#Cc1ccccc1C(/N=N/c1ccccc1)C(N)=O (stereo not drawn)	37 mm	200 µg/mL (≈ 757 µM)	100 µg/mL (≈ 378 µM)	15 mm	27 mm	31 mm	15 mm	37 mm
100 µg/mL (≈ 384 µM)	50 µg/mL (≈ 192 µM)	100 µg/mL (≈ 384 µM)	100 µg/mL (≈ 384 µM)	100 µg/mL (≈ 384 µM)	100 µg/mL (≈ 384 µM)	COc1ccc(/C=C(\C#N)c2ccccc2C#N)cc1	26 mm	200 µg/mL (≈ 768 µM)	100 µg/mL (≈ 384 µM)	25 mm	20 mm	26 mm	19 mm	18 mm
6.25 µg/mL (≈ 21.5 µM)	6.25 µg/mL (≈ 21.5 µM)	6.25 µg/mL (≈ 21.5 µM)	6.25 µg/mL (≈ 21.5 µM)	3.12 µg/mL (≈ 10.7 µM)	6.25 µg/mL (≈ 21.5 µM)	N#Cc1ccccc1C(C#N)/N=N/c1ccc([N+](=O)[O-])cc1 (stereo not drawn)	43 mm	100 µg/mL (≈ 343 µM)	50 µg/mL (≈ 172 µM)	40 mm	41 mm	35 mm	36 mm	37 mm
25 µg/mL (≈ 81.6 µM)	25 µg/mL (≈ 81.6 µM)	50 µg/mL (≈ 163 µM)	25 µg/mL (≈ 81.6 µM)	50 µg/mL (≈ 163 µM)	50 µg/mL (≈ 163 µM)	N=c1[nH]c2nn(-c3ccc([N+](=O)[O-])cc3)nc2c2ccccc12	38 mm	200 µg/mL (≈ 653 µM)	200 µg/mL (≈ 653 µM)	16 mm	15 mm	15 mm	26 mm	38 mm
6.25 µg/mL (≈ 22.3 µM)	6.25 µg/mL (≈ 22.3 µM)	12.5 µg/mL (≈ 44.5 µM)	6.25 µg/mL (≈ 22.3 µM)	3.12 µg/mL (≈ 11.1 µM)	6.25 µg/mL (≈ 22.3 µM)	N#Cc1ccccc1C(C#N)/N=N/c1ccc(Cl)cc1 (stereo not drawn)	42 mm	200 µg/mL (≈ 712 µM)	50 µg/mL (≈ 178 µM)	39 mm	38 mm	35 mm	37 mm	38 mm

Structure (SMILES)	MIC [2]	MIC [3]	MIC [4]	MIC [5]	MIC [6]	MIC [7]	zone of inhibition at 1000 µg/mL [1]	MBC [5]	MBC [6]	zone of inhibition at 1000 µg/mL [8]	zone of inhibition at 1000 µg/mL [9]	zone of inhibition at 1000 µg/mL [10]	zone of inhibition at 1000 µg/mL [11]	zone of inhibition at 1000 µg/mL [12]
CC1(C)S[C@@H]2[C@H](NC(=O)[C@H](N)c3ccccc3)C(=O)N2[C@H]1C(=O)O [AMPICILLIN]				6.25 µg/mL (≈ 17.9 µM)	3.12 µg/mL (≈ 8.94 µM)		40 mm	25 µg/mL (≈ 71.5 µM)	50 µg/mL (≈ 143 µM)				38 mm	
N#CCc1ccccc1C#N	100 µg/mL (≈ 703 µM)	50 µg/mL (≈ 352 µM)	100 µg/mL (≈ 703 µM)	100 µg/mL (≈ 703 µM)	100 µg/mL (≈ 703 µM)	50 µg/mL (≈ 352 µM)	15 mm	200 µg/mL (≈ 1410 µM)	200 µg/mL (≈ 1410 µM)	15 mm	14 mm	15 mm	16 mm	15 mm
C[C@@H]1C[C@@H]([C@H](O)CC2CC(=O)NC(=O)C2)C(=O)[C@@H](C)C1 [CYCLOHEXIMIDE]	3.12 µg/mL (≈ 11.1 µM)	3.12 µg/mL (≈ 11.1 µM)								42 mm	43 mm			
O=C(N[C@H](CO)[C@H](O)c1ccc([N+](=O)[O-])cc1)C(Cl)Cl [CHLORAMPHENICOL]			6.25 µg/mL (≈ 19.3 µM)	6.25 µg/mL (≈ 19.3 µM)	3.12 µg/mL (≈ 9.67 µM)	3.12 µg/mL (≈ 9.67 µM)	44 mm					38 mm	37 mm	44 mm
